Compound activity as filed in PubChem.
This is a sample that favours compounds with a hit; in the whole collection about 2.3% have one here.
TRPC4 inh – blocks the mouse TRPC4 cation channel. Q9QUQ5. HEK293 TRPC4beta/mu-opioid, DAMGO-evoked Fluo4 calcium flux; hits give low values. B-score at 10 µM. 0.39% of 300,000 active. AID 2247;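 active = B-score over 3 SD under the library average, no early fluorescence shift, positive overall ratio signal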
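Material: HEK293 cells with stable TRPC4beta plus mu-opioid receptor expression / Probe or stimulus: DAMGO in two steps, submaximal then maximal / Compound: single concentration per test compound / Technique: kinetic Fluo4 fluorescence imaging of calcium influx / Read-out: per-well B score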
TRPC6 inh – inhibitors of mouse TRPC6 channel | Q61143 | HEK293-TRPC6, membrane potential dye, ACh-evoked depolarization; hits give low values | B-score at 10 µM | 1.1% of 310,000 active;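 active = B-score under library mean minus 3 SD, initial fluorescence not abnormally high, positive integrated signal ratio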;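 also: B-score derived from integrated fluorescence ratio over the kinetic read; more negative B-score means stronger inhibition of depolarization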
TRPC4 PAM – TRPC4 (mouse) allosteric potentiation. HEK293 TRPC4beta/mu-opioid, DAMGO EC20, Fluo-4 Ca2+ flux; hits give high values. B-score at 10 µM. 0.42% of 310,000 active. AID 2227;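 active = B-score of calcium response area above 5 SD of library B-scores, with initial fluorescence ratio within 5 SD of library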;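 also: B-score of integrated fluorescence ratio over time as area under calcium response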
CR mimetic SO – caloric restriction mimetics inhibiting age-related superoxide in yeast; AID 2690; 0.18% of 330,000 active; S. cerevisiae aged cells, superoxide DHE fluorescence; hits give low values; superoxide response (% of plate mean), % at 10 µM;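 active = superoxide response under a set limit, about three screen SD below normal, cut at about 65% in these data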;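 also: yeast aged for seven days with compound at 30 °C before DHE staining; 100% = average MFI of all compound-treated wells on the plate with controls excluded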
TRPC4 agonist – opens the mouse TRPC4 cation channel | Q9QUQ5 | HEK293 TRPC4beta/mu-opioid, Fluo4 calcium fluorescence; hits give high values | B-score at 10 µM | 0.49% of 310,000 active;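 active = B-score above 5 SD of library B-scores, and initial fluorescence ratio not above library mean plus 5 SD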;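 also: positive B-score marks a calcium rise read as TRPC4 activation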
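Incubation: 45 min room-temperature Fluo4 loading, 110 s read / System: HEK293 cells stably co-expressing mouse TRPC4beta and mu-opioid receptor / Signal: Fluo4 fluorescence, kinetic / Control set: buffer (low) and maximal DAMGO (high) / Measure: integrated baseline-normalised fluorescence ratio, converted to per-well B score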
TRPC6 activator – mouse TRPC6 channel activation. Q61143. HEK293-TRPC6 membrane potential dye fluorescence; hits give high values. B-score at 10 µM. 0.13% of 310,000 active;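 active = B-score of the integrated fluorescence ratio above library mean plus 3 SD, and starting fluorescence ratio within library mean plus 5 SD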;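 also: higher score means more depolarization so channel activation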
Numbers without * were called inactive; i = inactive; x = no result given.

SMILES | TRPC4 inh | TRPC6 inh | TRPC4 PAM | CR mimetic SO | TRPC4 agonist | TRPC6 activator
O=C1c2ccccc2N[C@@H]2C=CC[C@@H]2N1O | x | x | x | 99 | x | x
C=CCNC(=O)/C(C#N)=C\c1cc(Cl)c(OCC)c(OC)c1 | i | i | i | 63* | i | i
O=C(NCc1ccccc1)C1=C[C@@H](c2ccccc2)C[C@@H](OCc2ccc(CO)cc2)O1 | i | i | i | 110 | i | i
O=C(Nc1ccccc1)C1CC(=O)N(C2CCCCC2)C1 (centres undefined) | i | i | i | 94 | i | i
CC(=O)c1ccc(S(=O)(=O)N2CCN(C(=O)C3CCCC3)CC2)cc1 | i | i | i | 87 | i | i
COc1ccc(C(=O)NNC(=O)C(=O)/C=C(\O)c2ccc(C)cc2)cc1 | i | i | i | 91 | i | i
Clc1ccc(OCCCN2CCCCC2)c(Br)c1 | i | i | i | 105 | i | i
C/C(=N/O)c1cc(C(C)(C)C)c(O)c(C(C)(C)C)c1 | i | i | i | 117 | i | i
CCN1CCN(C(=O)c2cc3c(s2)-c2ccccc2S(=O)(=O)C3)CC1 | i | i | i | 97 | i | i
COC(=O)C1=C(C)N(c2ccc(C)cc2)/C(=C/c2cccs2)C1=O | i | i | i | 106 | i | i
Cn1c(SCCOc2ccccc2F)nc2ccccc2c1=O | i | i | 16* | 112 | i | i
CC(=O)c1ccc(N2CCN(C(=O)CCS(=O)(=O)c3ccc4c(c3)NC(=O)CS4)CC2)cc1 | i | i | 17* | 94 | i | i
O=C(NCCc1cccc(Cl)c1)c1ccc(OC2CCN(Cc3ccccn3)CC2)cc1 | i | i | i | x | 150* | i
NC(N)=NC(=O)Cc1c(Cl)cccc1Cl | i | i | i | 94 | 46* | i
COc1ccccc1N1CCN(Cc2cc(=O)c(OCC(=O)Nc3ccccc3)co2)CC1 | i | i | i | 124 | i | i
Cc1cccc(OCC(=O)Nc2cc(S(=O)(=O)N3CCCCC3)ccc2N2CCN(C)CC2)c1 | i | i | 11* | 95 | i | i
OC1(c2ccc(Cl)cc2)CN(c2ccccc2)C2=[N+]1CCS2 (centres undefined) | i | i | i | 99 | 75* | i
Cc1ccc(O)c(NC(=O)c2cccc(NC(=O)c3ccco3)c2)c1 | i | i | i | 109 | i | i
CNC(=S)NNC(=O)c1cccn(Cc2cccc(Cl)c2)c1=O | i | i | 13* | 99 | i | i
Cc1c(C(=O)N2CCN(c3ccccn3)CC2)cccc1[N+](=O)[O-] | i | i | i | 86 | i | i
CCOc1ccc(CN2CCN(CC(O)Cn3c4ccccc4c4ccccc43)CC2)cc1 (centres undefined) | i | i | i | 80 | i | i
O=[N+]([O-])c1ccc(C23CC4CC(CC(O)(C4)C2)C3)cc1 | -6* | i | i | 79 | i | i
OC1(c2ccc(Br)cc2)CN(c2ccccc2)C2=[N+]1CCS2 (centres undefined) | i | i | i | 94 | 93* | i
NC(=O)c1nsc(C(=O)N(c2ccccc2)C(C(=O)NCC2CCCO2)c2ccc(F)cc2)c1N (centres undefined) | i | i | i | 92 | i | i
C[C@@]12C(=O)OC(=O)[C@]1(C)C1CCC2O1 | x | x | x | 51* | x | x
O=C(c1ccc(OC2CCN(CCc3ccccc3)CC2)cc1)N1CCCC1 | i | i | i | 97 | i | i
COc1ccc(C)cc1S(=O)(=O)Nc1ccc(F)c(Cl)c1 | i | i | 10* | 97 | i | i
